Measurements of several laboratories.
Each line is one published result; the experiments were not run side by side.
FGFR3 G697C: Fibroblast growth factor receptor 3 (FGFR3, Homo sapiens, UniProt P22607, G697C)
FGFR3: Fibroblast growth factor receptor 3 (FGFR3, Homo sapiens, UniProt P22607)

The remaining binding of `O=C(c1ccc(Nc2ncc(Cl)c(-c3cc4ccccc4s3)n2)cc1)N1CCC(N2CCCC2)CC1` is reported as 34% (FGFR3 G697C; binding, competition with immobilised ligand; 1 µM).
`Cn1nc(C(=O)NCc2ccc(C(=O)O)cc2)cc1-c1ccc2[nH]ccc2c1` gave a remaining binding of 82% (FGFR3 G697C; cell-free assay, competition with immobilised ligand; 0.1 µM).
The remaining binding of `COc1cnc(Nc2cccc(S(N)(=O)=O)c2)nc1N1CCN(c2ccccc2)C(=O)C1` is reported as 100% (FGFR3; binding, competition with immobilised ligand; 1 µM).
`CN(c1nccc(-c2cnn3ncccc23)n1)C1CC1` has a remaining binding of 98% (FGFR3; binding; 1 µM).
The remaining binding of `C[C@@H](c1ccc(-n2cnc3c(N)ncnc32)cc1)N1CCc2nn(C)c(Cc3ccccc3)c2C1=O` is reported as 96% (FGFR3 G697C; binding, competition with immobilised ligand; 0.1 µM).
With `N[C@@H]1CCN(c2nccc(-c3cnn4ncccc34)n2)C1` the remaining binding was 100% (FGFR3; binding; 1 µM).
With `C[C@@H]1CN(c2ccc3ncc(-c4ccc5[nH]nc(C6CC6)c5c4)n3n2)C[C@H](C)O1` the remaining binding was 100% (FGFR3; binding, competition with immobilised ligand; 0.5 µM).
For `O=C(NCCCN1CCOCC1)c1ccc(Nc2nccc(-c3cc4ccccc4s3)n2)cc1`, the remaining binding was 79% (FGFR3 G697C; binding, competition with immobilised ligand; 1 µM).
For `COc1ccc2cc(OCC3(C(=O)O)CN(C(=O)c4ccc(F)cc4)C3)ccc2c1`, the remaining binding was 100% (FGFR3; cell-free assay, competition with immobilised ligand; 1 µM).
For `O=C(c1ccc(Nc2ncc(Cl)c(-c3ccc(Cl)s3)n2)cc1)N1CCC(N2CCCC2)CC1`, the remaining binding was 4.9% (FGFR3 G697C; binding, competition with immobilised ligand; 1 µM).
`CC1CCCN1c1nccc(-c2cnn3ncccc23)n1` (stereo not shown) has a remaining binding of 86% (FGFR3 G697C; binding; 1 µM).
`Cc1cnc(Nc2ccc(C(=O)N3CCC(N4CCCC4)CC3)cc2)nc1-c1cc2ccccc2s1` has a remaining binding of 16% (FGFR3 G697C; binding, competition with immobilised ligand; 1 µM).
The remaining binding of `COc1ncc2cc3ccccc3nc2c1C#N` is reported as 100% (FGFR3; cell-free assay, competition with immobilised ligand; 5 µM).
For `O=C(c1ccc(Nc2nccc(-c3cc4ccccc4s3)n2)cc1)N1CCC(N2CCCC2)CC1`, the remaining binding was 77% (FGFR3 G697C; binding, competition with immobilised ligand; 1 µM).
`CC(=O)N1CCC(c2ccc(C(=O)NC(=N)N)cc2C(F)(F)F)CC1` gave a remaining binding of 98% (FGFR3 G697C; cell-free assay, competition with immobilised ligand; 1 µM).
The remaining binding of `CN1CCN(c2ccc(Nc3nccc(-c4cccc([N+](=O)[O-])c4)n3)cc2C(F)(F)F)CC1` is reported as 63% (FGFR3 G697C; binding; 10 µM).
For `c1cncc(-c2cccc(Nc3nccc(NC4CCCCC4)n3)c2)c1`, the remaining binding was 51% (FGFR3 G697C; binding, competition with immobilised ligand; 10 µM).
The remaining binding of `CNC(=O)[C@@H]1CC[C@@H](n2c(-c3ccc4cnccc4c3)nc3ccc(C(=O)NCc4cccc(C(N)=O)c4)cc32)C1` is reported as 100% (FGFR3; binding, competition with immobilised ligand; 1 µM).
`CS(=O)(=O)c1cc(C2(NC(=O)c3cncc4c3cnn4-c3ccc(F)cc3)CC2)ccn1` has a remaining binding of 100% (FGFR3; cell-free assay, competition with immobilised ligand; 1 µM).
The remaining binding of `c1cnn2ncc(-c3ccnc(N4CCC45COC5)n3)c2c1` is reported as 86% (FGFR3 G697C; binding; 1 µM).
For `CCC(=O)N[C@H]1CC[C@@H](C(=O)N(C)c2ccc(-c3nc4ccccc4o3)cc2)C1`, the remaining binding was 100% (FGFR3 G697C; cell-free assay, competition with immobilised ligand; 1 µM).
`Nc1ncc2c(n1)-c1c([nH]c3ccc(C#CC4CC4)cc13)CCCC2` gave a remaining binding of 95% (FGFR3; binding, competition with immobilised ligand; 1 µM).
`CN(C)C(=O)Cn1cc(-c2nc([C@@](C)(c3ccc(-c4cnc(N)nc4)cc3)C3CC3)no2)cn1` has a remaining binding of 89% (FGFR3 G697C; cell-free assay, competition with immobilised ligand; 1 µM).
For `O=C(NCC1CCOCC1)c1n[nH]cc1NC(=O)c1c(F)cccc1F`, the remaining binding was 100% (FGFR3; binding, competition with immobilised ligand; 1 µM).
The remaining binding of `C[C@@H](c1cccc(C#N)c1)n1cc(Cl)cc(C(N)=O)c1=N` is reported as 79% (FGFR3 G697C; cell-free assay, competition with immobilised ligand; 1 µM).
`CC(C)(C)c1ccc(-c2nc(CBr)nn2-c2cccc(O)c2)cc1` has a remaining binding of 93% (FGFR3; cell-free assay, competition with immobilised ligand; 10 µM).
`COCCOc1nc(-c2ccc(Cl)nc2)nc2c1CN(C(=O)c1ncn3ccccc13)CC2` gave a remaining binding of 100% (FGFR3 G697C; cell-free assay, competition with immobilised ligand; 0.1 µM).
With `CN(C)c1nccc(-c2cnc3ncccn23)n1` the remaining binding was 99% (FGFR3 G697C; binding; 1 µM).
`C=CC(=O)N1CCC(C(=O)NCC(=O)N2CCN(c3nc(-c4cnc(N)nc4C(F)F)nc(N4CCOCC4)n3)CC2)CC1` has a remaining binding of 96% (FGFR3; binding, competition with immobilised ligand; 1 µM).
With `O=C(Nc1c[nH]nc1C(=O)NC1CCNCC1)c1cc(F)cc(F)c1` the remaining binding was 100% (FGFR3; binding, competition with immobilised ligand; 1 µM).
`CN(C)c1nccc(-c2cnn3ncccc23)n1` has a remaining binding of 65% (FGFR3 G697C; binding; 1 µM).
`FC(F)(F)Oc1cccc(-c2cnc3ccc(-c4ccncc4)nn23)c1` gave a remaining binding of 86% (FGFR3; cell-free assay, competition with immobilised ligand; 5 µM).
With `F[C@@H]1CCN(c2nccc(-c3cnn4ncccc34)n2)C1` the remaining binding was 79% (FGFR3 G697C; binding; 1 µM).
For `O=C(NCCCN1CCOCC1)c1ccc(Nc2ncc(Cl)c(-c3ccc(Cl)s3)n2)cc1`, the remaining binding was 32% (FGFR3 G697C; binding, competition with immobilised ligand; 1 µM).
For `C[C@H]1CCN(c2nccc(-c3cnn4ncccc34)n2)C1`, the remaining binding was 100% (FGFR3; binding; 1 µM).
The remaining binding of `CCN1CCN(Cc2ccc(C(=O)Nc3ccc(C)c(Oc4ccc5c(c4)CC(=O)N5)c3)cc2C(F)(F)F)CC1` is reported as 88% (FGFR3 G697C; binding, competition with immobilised ligand; 1 µM).
The remaining binding of `COc1cnc(Nc2cccc(S(N)(=O)=O)c2)nc1N1CCN(c2ccccc2)CC1` is reported as 98% (FGFR3; binding, competition with immobilised ligand; 1 µM).
